Assay results: the RNAGym collection of RNA variant scans (doi:10.1101/gad.245936.114)
Fewer inactive variants are shown than the library holds.

B1: tRNA (parent)
chain: CUCUCGGUAGCCAAGUUGGUUUAAGGCGCAAGACUUUAAUUUAUCACUACGAAAUCUUGAGAUCGGGCGUUCGACUCGCCCCCGGGAGAUUUUUUCCUCGAGCAA

Variants of: B1
Assay: nonsense suppression (GFP-seq) (ratio to wild type); higher = more function; SUP4oc tRNA, yeast GFP reporter sort-seq
Method in brief: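 Sorted GFP/RFP bins of yeast were each Illumina-sequenced with a phred ≥30 cutoff; the cells held a genome-integrated ochre-suppressor tRNA variant from a library with ~3% random mutations, a galactose-driven GFP ochre reporter, and RFP. Culture was in raffinose/galactose medium containing 80 mg/L adenine. Nonsense suppression, termed GFPSEQ, is the median GFP/RFP of the bins weighted by each variant's estimated cell share per bin, relative to the unmutated parent tRNA, for variants reaching ≥100 reads and ≥30 cells.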

First: C12U G78U
Second: G73A G88A
The nonsense suppression of the first is higher: 0.0326 for the first, 0.0281 for the second.

Compared with G66C G69C G73C G84C, U63A G85U is higher in nonsense suppression: no more than 0.026 for the first, 0.23 for the second.

Going from G15A C80U to U17G A33U U63C G65C, the nonsense suppression falls from 0.167 to no more than 0.026.

Compared with U4C A24U, C3G U4G is lower in nonsense suppression: 0.84 for the first, 0.0277 for the second.

Compared with C3G U16G G66A, U20C A31G is higher in nonsense suppression: no more than 0.026 for the first, 0.0336 for the second.

Going from A54C G73C to C3U U8C, the nonsense suppression rises from 0.0591 to 0.0916.

Going from A30G U76A to A23G C56A C64G A74C, the nonsense suppression falls from 0.043 to no more than 0.026.

U22G C68G and A30C A54U A60G A74U cannot be ordered by nonsense suppression: no more than 0.026 for the first, no more than 0.026 for the second.

First: U21G A60G
Second: C34U A60G
The nonsense suppression of the first is lower: 0.0299 for the first, 0.0428 for the second.

First: G61A C79U
Second: A9U G25U G26C C64A G65A G73A
The nonsense suppression of the first is higher: 0.209 for the first, no more than 0.026 for the second.

First: U2C G61U
Second: A54C G85C
The nonsense suppression of the first is higher: 0.122 for the first, 0.0904 for the second.

First: C29A U55G
Second: A24U A60U
The nonsense suppression of the first is lower: no more than 0.026 for the first, 0.0572 for the second.

Going from A24C A60U U63A to C29A A60G, the nonsense suppression falls from 0.112 to 0.0331.

Going from U17C U22C A60G to U17G U21G G61U, the nonsense suppression falls from 0.348 to 0.0263.

Going from A13G A30G to G7U A13G U17A, the nonsense suppression falls from 0.105 to no more than 0.026.

Compared with C29G G59A C80G, G61A U63G is higher in nonsense suppression: no more than 0.026 for the first, 0.227 for the second.

A23C G59C G61A and A62G U63C G66A cannot be ordered by nonsense suppression: no more than 0.026 for the first, no more than 0.026 for the second.

U2C U63G G73A and C1U G15C G26C cannot be ordered by nonsense suppression: no more than 0.026 for the first, no more than 0.026 for the second.

Compared with C5U A23G, U8A A13U G19A A62G G67A U71C is lower in nonsense suppression: 0.0405 for the first, no more than 0.026 for the second.

Compared with G18C G88A, U4C U35G G61A G78A C83A G86C is lower in nonsense suppression: 0.135 for the first, no more than 0.026 for the second.

First: C11U G28A A33G
Second: U17G A54U
The nonsense suppression of the first is lower: no more than 0.026 for the first, 1.16 for the second.

Compared with C12U, G18A A30U is lower in nonsense suppression: 0.773 for the first, 0.0262 for the second.

Going from A30G C75U to U8C C12A C68A C72U, the nonsense suppression falls from 1.19 to no more than 0.026.

Going from U21C C29U G61U to U4G C68G, the nonsense suppression falls from 0.518 to 0.0622.

Going from U21C G61A A62C to U20A A87G, the nonsense suppression rises from 0.0269 to 0.226.

First: U4G U20A
Second: G28A C29U
The nonsense suppression of the first is lower: 0.0644 for the first, 1.15 for the second.

U20A C56A G66A and C11U A33G A74C C83A cannot be ordered by nonsense suppression: no more than 0.026 for the first, no more than 0.026 for the second.

First: G26U C64G
Second: A54C C64U
The nonsense suppression of the first is lower: no more than 0.026 for the first, 0.0402 for the second.

Going from A13U C75A to U4A G18A C77A, the nonsense suppression falls from 0.866 to no more than 0.026.

C77U C79A C83A and G28A U76G cannot be ordered by nonsense suppression: no more than 0.026 for the first, no more than 0.026 for the second.

C27U A30U G85C and A14C G65C C80G A87C cannot be ordered by nonsense suppression: no more than 0.026 for the first, no more than 0.026 for the second.

Going from U4A U21A G66U to C75A G85A, the nonsense suppression rises from no more than 0.026 to 1.05.

First: G10C G15C U20G
Second: G61A G85U
The nonsense suppression of the first is lower: no more than 0.026 for the first, 0.429 for the second.

G88U A89G and U8C A14C C34U cannot be ordered by nonsense suppression: no more than 0.026 for the first, no more than 0.026 for the second.

U8A A14U U20A A74C and U4A G10A U21G G28C cannot be ordered by nonsense suppression: no more than 0.026 for the first, no more than 0.026 for the second.

First: G10A G59A
Second: A9G G61U C75G
The nonsense suppression of the first is lower: no more than 0.026 for the first, 1.12 for the second.

First: U2C A60C
Second: C27G A87G
The nonsense suppression of the first is higher: 0.0359 for the first, 0.0273 for the second.

A14C A31U A33U and G59C A87U cannot be ordered by nonsense suppression: no more than 0.026 for the first, no more than 0.026 for the second.

First: U4C A9G A13G U76C
Second: A9G A33U C34G U71A
The nonsense suppression of the first is higher: 0.202 for the first, no more than 0.026 for the second.

Compared with A74G C83G, U20C U21C is higher in nonsense suppression: no more than 0.026 for the first, 1.15 for the second.

Going from U17G A54U G61C to A31G G61A, the nonsense suppression rises from 0.162 to 0.8.

C3G A30G C34G U55G G69C C79A and C56A G69A cannot be ordered by nonsense suppression: no more than 0.026 for the first, no more than 0.026 for the second.

First: U76C
Second: C3A G28A G73A A74G
The nonsense suppression of the first is higher: 1 for the first, no more than 0.026 for the second.

A23G G69C and C27G G66U cannot be ordered by nonsense suppression: no more than 0.026 for the first, no more than 0.026 for the second.

U71G A89U and G7U C27U U35A A74C cannot be ordered by nonsense suppression: no more than 0.026 for the first, no more than 0.026 for the second.

First: U4A C11U C34U
Second: A23G C68U
The nonsense suppression of the first is lower: no more than 0.026 for the first, 0.182 for the second.

Compared with C29G A87G, A30U A60U C68U is higher in nonsense suppression: no more than 0.026 for the first, 0.0354 for the second.

Compared with A14G G78A, U17C U63A is higher in nonsense suppression: 0.0272 for the first, 0.197 for the second.

First: A30G A60G
Second: G61A A62U G84U
The nonsense suppression of the first is higher: 0.108 for the first, no more than 0.026 for the second.

Going from U2A C68U to C3U U20G, the nonsense suppression rises from 0.18 to 0.194.

First: A30G G85A
Second: C27G C77G
The nonsense suppression of the first is higher: 0.793 for the first, no more than 0.026 for the second.

Going from G19A U21G C64U to C5A A24C, the nonsense suppression rises from no more than 0.026 to 0.0269.

First: A13C G61A C75G
Second: A24G C75U
The nonsense suppression of the first is higher: 0.761 for the first, 0.185 for the second.

Compared with C11G G66A G69C, A13C C27A G61C C75G is lower in nonsense suppression: 0.0424 for the first, no more than 0.026 for the second.

A30U U35G G65U and C5U G6A C11A G25A cannot be ordered by nonsense suppression: no more than 0.026 for the first, no more than 0.026 for the second.

First: C5G U76G
Second: U22C A24U C29U A30G
The nonsense suppression of the first is lower: no more than 0.026 for the first, 0.0731 for the second.

Going from C3U U16G to U21G G78U, the nonsense suppression falls from 0.22 to 0.034.

First: C5U C75A
Second: G88C
The nonsense suppression of the first is higher: 0.209 for the first, 0.028 for the second.

Compared with C27A C83G G84C, G61A U76C is higher in nonsense suppression: no more than 0.026 for the first, 0.775 for the second.

First: U57A
Second: A13C C80U
The nonsense suppression of the first is lower: 0.0873 for the first, 0.179 for the second.

C80A G86A and C5U C68U cannot be ordered by nonsense suppression: no more than 0.026 for the first, no more than 0.026 for the second.

Going from U21A G65C U71A G78U to G59U, the nonsense suppression rises from no more than 0.026 to 0.116.

Compared with U17A G61C, U16G G28U U35G G59A G85A is lower in nonsense suppression: 0.665 for the first, no more than 0.026 for the second.

Going from U17C G28A to C1G G25A U35C, the nonsense suppression falls from 1.09 to no more than 0.026.

Going from A54U G65A to U21C U57C C80U G85A, the nonsense suppression falls from 0.0335 to no more than 0.026.

Compared with C29U G67C, U20C G85A is higher in nonsense suppression: no more than 0.026 for the first, 0.861 for the second.

Going from C12U A13U C79U to C75G G78C, the nonsense suppression rises from 0.0331 to 0.361.

Compared with C5U C79U, U4G G61U is higher in nonsense suppression: 0.0439 for the first, 0.804 for the second.

U35G C68G C82U and C11U cannot be ordered by nonsense suppression: no more than 0.026 for the first, no more than 0.026 for the second.

Compared with U16G A30C A31G U55A U57A, U20A G61C is higher in nonsense suppression: no more than 0.026 for the first, 0.0711 for the second.

Compared with G6A A24G, U16C U17C G18A G67A is lower in nonsense suppression: 0.0293 for the first, no more than 0.026 for the second.

Compared with U8C G85U, A9G A60C is lower in nonsense suppression: 0.0537 for the first, no more than 0.026 for the second.

Going from C29U G85U to G61C G84U, the nonsense suppression rises from 0.0262 to 0.199.

First: U16C G61A U63A
Second: G10A U58A A62G U70A
The nonsense suppression of the first is higher: 0.186 for the first, no more than 0.026 for the second.

Compared with G6U C80U, U17A U22G is higher in nonsense suppression: no more than 0.026 for the first, 1.03 for the second.

A24G U35G and A33C U35C C83A cannot be ordered by nonsense suppression: no more than 0.026 for the first, no more than 0.026 for the second.

Going from G10A A13C to U17C U55C G59A G66C, the nonsense suppression falls from 0.0618 to no more than 0.026.

First: C3G G61C
Second: C3U C68U
The nonsense suppression of the first is lower: 0.0292 for the first, 0.201 for the second.

Going from U57A G85A to C12U C64U, the nonsense suppression falls from 0.165 to no more than 0.026.

Going from C12U G28A to A23G C56G G65A U71G, the nonsense suppression falls from 0.51 to no more than 0.026.

Compared with U16G U63A, C12U U16C G28A is lower in nonsense suppression: 1.09 for the first, 0.295 for the second.

Going from C12U A54U to G7A G86U, the nonsense suppression falls from 0.229 to no more than 0.026.

A14U U16C U58A G61U C72U and G65C G88A cannot be ordered by nonsense suppression: no more than 0.026 for the first, no more than 0.026 for the second.

In the case of G10C A13G G15A U57C, the nonsense suppression is reported as no more than 0.026.
